Laboratory results taken from ChEMBL document CHEMBL1926614, “Substituted thiazoles V. synthesis and antitumor activity of novel thiazolo[2,3-b]quinazoline and pyrido[4,3-d]thiazolo[3,2-a]pyrimidine analogues” (2012).

Tests used:
Assay type in all cases: functional
MOLT-4 = assay: Growth inhibition of human MOLT4 cells at 10 uM after 48 hrs by coulter counting; conditions: MOLT-4, 48 h, read-out: GI
Method in brief: (§1)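 Single-dose primary screen across the full NCI 60-cell-line panel. Stocks were made in DMSO and diluted in PBS to a final DMSO below 1%. Cultures at 6 × 10⁴ cells/ml were run in duplicate wells alongside PBS/DMSO vehicle controls at 37 °C in humidified 5% CO₂. Data were expressed as percent growth of treated cells.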

HT-29 = assay: Growth inhibition of human HT-29 cells at 10 uM after 48 hrs by coulter counting; conditions: HT-29, 48 h, read-out: GI; method in brief: as §1
RPMI-8226 = assay: Growth inhibition of human RPMI8226 cells at 10 uM after 48 hrs by coulter counting; conditions: RPMI-8226, 48 h, read-out: GI; method in brief: as §1
K562 = assay: Growth inhibition of human K562 cells at 10 uM after 48 hrs by coulter counting; conditions: K562, 48 h, read-out: GI; method in brief: as §1
DU-145 = assay: Growth inhibition of human DU145 cells at 10 uM after 48 hrs by coulter counting; conditions: DU-145, 48 h, read-out: GI; method in brief: as §1
SF-539 = assay: Growth inhibition of human SF539 cells at 10 uM after 48 hrs by coulter counting; conditions: SF-539, 48 h, read-out: GI; method in brief: as §1
UACC-257 = assay: Growth inhibition of human UACC257 cells at 10 uM after 48 hrs by coulter counting; conditions: UACC-257, 48 h, read-out: GI
Method in brief: (§2)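 Single-dose screen in the NCI 60 human tumor cell line panel (nine subpanels). Compounds dissolved in DMSO and diluted in phosphate buffered saline, keeping final DMSO below 1%. Added in duplicate wells to cells at 6 × 10⁴ cells/ml. Controls held PBS and DMSO at matching dilutions. Incubated at 37 °C, humidified, 5% CO₂. Reported as percent growth of treated cells.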

A498 = assay: Growth inhibition of human A498 cells at 10 uM after 48 hrs by coulter counting; conditions: A498, 48 h, read-out: GI; method in brief: as §1
SK-MEL-28 = assay: Growth inhibition of human SK-MEL-28 cells at 10 uM after 48 hrs by coulter counting; conditions: SK-MEL-28, 48 h, read-out: GI; method in brief: as §1
HOP-62 = assay: Growth inhibition of human HOP62 cells at 10 uM after 48 hrs by coulter counting; conditions: HOP-62, 48 h, read-out: GI; method in brief: as §1
SNB-75 = assay: Growth inhibition of human SNB75 cells at 10 uM after 48 hrs by coulter counting; conditions: SNB-75, 48 h, read-out: GI; method in brief: as §1
M14 = assay: Growth inhibition of human M14 cells at 10 uM after 48 hrs by coulter counting; conditions: M14, 48 h, read-out: GI; method in brief: as §1
HCT-116 = assay: Growth inhibition of human HCT116 cells at 10 uM after 48 hrs by coulter counting; conditions: HCT-116, 48 h, read-out: GI; method in brief: as §1
NCI-H460 = assay: Growth inhibition of human NCI-H460 cells at 10 uM after 48 hrs by coulter counting; conditions: NCI-H460, 48 h, read-out: GI; method in brief: as §1
MCF7 = assay: Growth inhibition of human MCF7 cells at 10 uM after 48 hrs by coulter counting; conditions: MCF7, 48 h, read-out: GI; method in brief: as §1
A549 = assay: Growth inhibition of human A549 cells at 10 uM after 48 hrs by coulter counting; conditions: A549, 48 h, read-out: GI; method in brief: as §1
SF-295 = assay: Growth inhibition of human SF295 cells at 10 uM after 48 hrs by coulter counting; conditions: SF-295, 48 h, read-out: GI; method in brief: as §1
NCI-H522 = assay: Growth inhibition of human NCI-H522 cells at 10 uM after 48 hrs by coulter counting; conditions: NCI-H522, 48 h, read-out: GI; method in brief: as §1
OVCAR-4 = assay: Growth inhibition of human OVCAR4 cells at 10 uM after 48 hrs by coulter counting; conditions: OVCAR-4, 48 h, read-out: GI; method in brief: as §1
CAKI-1 = assay: Growth inhibition of human Caki1 cells at 10 uM after 48 hrs by coulter counting; conditions: CAKI-1, 48 h, read-out: GI; method in brief: as §1
ACHN = assay: Growth inhibition of human ACHN cells at 10 uM after 48 hrs by coulter counting; conditions: read-out: GI; method in brief: as §1
U-251 = assay: Growth inhibition of human U251 cells at 10 uM after 48 hrs by coulter counting; conditions: U-251, 48 h, read-out: GI; method in brief: as §2
UO-31 = assay: Growth inhibition of human UO31 cells at 10 uM after 48 hrs by coulter counting; conditions: UO-31, 48 h, read-out: GI; method in brief: as §2
LOX IMVI = assay: Growth inhibition of human LOXIMVI cells at 10 uM after 48 hrs by coulter counting; conditions: read-out: GI; method in brief: as §1
HL-60(TB) = assay: Growth inhibition of human HL-60(TB) cells at 10 uM after 48 hrs by coulter counting; conditions: HL-60, 48 h, read-out: GI
Method in brief: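 Test compound was dissolved in DMSO and diluted in phosphate-buffered saline to a final DMSO level below 1%. Dilutions were plated in duplicate with cell culture at 6 × 10⁴ cells/ml. Vehicle controls held PBS and DMSO at matching dilutions. Incubation was at 37 °C, humidified, under 5% CO₂. Data were reported as percent growth of treated cells.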

SNB-19 = assay: Growth inhibition of human SNB19 cells at 10 uM after 48 hrs by coulter counting; conditions: SNB-19, 48 h, read-out: GI; method in brief: as §1
NCI/ADR-RES = assay: Growth inhibition of human NCI/ADR-RES cells at 10 uM after 48 hrs by coulter counting; conditions: read-out: GI; method in brief: as §1
EKVX = assay: Growth inhibition of human EKVX cells at 10 uM after 48 hrs by coulter counting; conditions: read-out: GI; method in brief: as §1
SK-MEL-5 = assay: Growth inhibition of human SK-MEL-5 cells at 10 uM after 48 hrs by coulter counting; conditions: SK-MEL-5, 48 h, read-out: GI; method in brief: as §1
T47D = assay: Growth inhibition of human T47D cells at 10 uM after 48 hrs by coulter counting; conditions: read-out: GI; method in brief: as §2
IGROV-1 = assay: Growth inhibition of human IGROV1 cells at 10 uM after 48 hrs by coulter counting; conditions: IGROV-1, 48 h, read-out: GI; method in brief: as §1
KM12 = assay: Growth inhibition of human KM12 cells at 10 uM after 48 hrs by coulter counting; conditions: KM12, 48 h, read-out: GI; method in brief: as §1
CCRF-CEM = assay: Growth inhibition of human CCRF-CEM cells at 10 uM after 48 hrs by coulter counting; conditions: read-out: GI; method in brief: as §1
NCI-H23 = assay: Growth inhibition of human NCI-H23 cells at 10 uM after 48 hrs by coulter counting; conditions: NCI-H23, 48 h, read-out: GI; method in brief: as §1
HCC 2998 = assay: Growth inhibition of human HCC2998 cells at 10 uM after 48 hrs by coulter counting; conditions: HCC 2998, 48 h, read-out: GI; method in brief: as §1
SK-MEL-2 = assay: Growth inhibition of human SK-MEL-2 cells at 10 uM after 48 hrs by coulter counting; conditions: SK-MEL-2, 48 h, read-out: GI; method in brief: as §1
BT-549 = assay: Growth inhibition of human BT549 cells at 10 uM after 48 hrs by coulter counting; conditions: BT-549, 48 h, read-out: GI; method in brief: as §1
MDA-MB-435 = assay: Growth inhibition of human MDA-MB-435 cells at 10 uM after 48 hrs by coulter counting; conditions: MDA-MB-435, 48 h, read-out: GI; method in brief: as §1
[1] = Growth inhibition of human NCI-322M cells at 10 uM after 48 hrs by coulter counting; conditions: read-out: GI; method in brief: as §1
UACC-62 = assay: Growth inhibition of human UACC62 cells at 10 uM after 48 hrs by coulter counting; conditions: UACC-62, 48 h, read-out: GI; method in brief: as §2
NCI-H226 = assay: Growth inhibition of human NCI-H226 cells at 10 uM after 48 hrs by coulter counting; conditions: NCI-H226, 48 h, read-out: GI; method in brief: as §1
SF-268 = assay: Growth inhibition of human SF268 cells at 10 uM after 48 hrs by coulter counting; conditions: SF-268, 48 h, read-out: GI; method in brief: as §1

Measured: inhibition of growth at 10 µM

CC1=CSC2=NC3=C(CCC/C3=C\c3ccccc3)C(c3ccccc3)N12 (stereo not drawn)
13.8%: K562
28.8%: UO-31
11.2%: NCI-H226
13.3%: SNB-75
11.4%: CAKI-1
> 10%: all other assays above

COc1ccc(/C=C2\CCCC3=C2N=C2SC=C(C)N2C3c2ccc(OC)c(OC)c2)cc1OC (stereo not drawn)
10.5%: NCI-H226
11.4%: EKVX
not listed: HOP-62
> 10%: all other assays above
